According to ChEMBL document CHEMBL4828710, “Lead optimization to improve the antiviral potency of 2-aminobenzamide derivatives targeting HIV-1 Vif-A3G axis” (Eur J Med Chem, 2021):
Calls of active or inactive are those of the source. No cut-off for these calls is given here.

Legend:
[1] = Therapeutic index, ratio of CC50 for cytotoxicity against human H9 cells to EC50 for antiviral activity against HIV13B; assay type: toxicity, cell-based; conditions: read-out: TI
Outline: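 TI = CC50/EC50. For EC50, H9 cells were infected with HIV-1 IIIB at MOI 0.03 for 2 h, washed three times, plated at 4 × 10⁴ cells/well with serial compound dilutions, and kept 7 days at 37 °C, 5% CO₂; supernatant p24 was read by in-house ELISA. For CC50, uninfected H9 cells at 2 × 10⁵/well in RPMI-1640 with 10% FBS were kept 7 days, then read by MTT.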

[2] = tested on: Human immunodeficiency virus 1; experiment: Antiviral activity against HIV13B infected in human H9 cells assessed as p24 level incubated for 7 days by ELISA; assay type: functional, organism-based; conditions: Human immunodeficiency virus 1, 3B, H9, 168 h
Outline: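 H9 cells were infected with HIV-1 IIIB at MOI 0.03 for 2 h, washed three times and resuspended in RPMI-1640. Infected cells (4 × 10⁴/well) were cultured with serially diluted compound at 37 °C in 5% CO₂ for 7 days. Supernatant p24 was measured by in-house ELISA, and EC50 was calculated.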

H9 [3] = experiment: Cytotoxicity against human H9 cells assessed as cell viability incubated for 7 days by MTT colorimetric assay; assay type: functional; conditions: H9, 168 h, time 7 day
Outline: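 H9 cells (2 × 10⁵/well) were incubated with varying compound concentrations in RPMI-1640 with 10% FBS at 37 °C in 5% CO₂ for seven days. Viability was read by MTT colorimetric assay, and CC50 was calculated.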

[4] = tested on: Human immunodeficiency virus; experiment: Antiviral activity against FI resistant HIV PNL4-3-3gp41(364)V38A N42T infected in human TZM-bl cells assessed as inhibition of replication for 48 hrs by microplate reader method; assay type: functional, organism-based
[5] = molecular target: Virion infectivity factor (Human immunodeficiency virus type 1 group M subtype B (isolate NY5)(HIV-1)) (UniProt P12504); experiment: Reversal of HIV1 Vif mediated A3G degradation in HIV1 infected human H9 cells for 48 hrs by western blotting analysis; assay type: cell-based; conditions: Human immunodeficiency virus 1
Outline: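 Cells expressing A3G-HA and Vif were treated with compound at 50, 10 and 2 (three concentrations) at 37 °C for 48 h. They were then washed in ice-cold PBS and lysed in RIPA. A3G-HA and Vif were detected by SDS-PAGE, PVDF transfer, primary antibodies overnight at 4 °C, and HRP secondary for 2 h at room temperature, with chemiluminescence on X-ray film.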

[6] = tested on: Human immunodeficiency virus 1; experiment: Antiviral activity against PI resistant HIV-1 L70R/M461/L63P/V82T/184V infected in human TZM-bl cells assessed as inhibition of replication for 48 hrs by microplate reader method; assay type: functional, organism-based; conditions: Human immunodeficiency virus 1, L70R/M461/L63P/V82T/184V
[7] = tested on: Human immunodeficiency virus 1; experiment: Antiviral activity against NNRTI resistant HIV1 A17 infected in human TZM-bl cells assessed as inhibition of replication for 48 hrs by microplate reader method; assay type: functional, organism-based; conditions: Human immunodeficiency virus 1, A17, TZM-bl
[8] = tested on: Human immunodeficiency virus 1; experiment: Antiviral activity against NRTI resistant HIV1-4755-5 infected in human TZM-bl cells assessed as inhibition of replication for 48 hrs by microplate reader method; assay type: functional, organism-based; conditions: Human immunodeficiency virus 1, 4755-5, TZM-bl
[9] = tested on: Human immunodeficiency virus 1; experiment: Antiviral activity against IN resistant HIV1 pYU2G14OS/Q148H infected in human TZM-bl cells assessed as inhibition of replication for 48 hrs by microplate reader method; assay type: functional, organism-based; conditions: Human immunodeficiency virus 1, pYU2G14OS/Q148H
H9 [10] = experiment: Reduction in HIV1 Vif expression in HIV1 infected human H9 cells assessed as for 48 hrs by western blotting analysis; assay type: functional, cell-based; conditions: Human immunodeficiency virus 1, dose 2-50 µM
Outline: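 Cells were exposed to the compound at […] at 37 °C for 48 h, then washed with ice-cold PBS and lysed in RIPA buffer. A3G-HA and Vif were resolved by SDS-PAGE and transferred to PVDF. Blots were probed overnight at 4 °C with primary antibodies, then 2 h at room temperature with HRP secondary antibodies. Bands were visualized by chemiluminescence on X-ray film.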

Sequence of Virion infectivity factor (Human immunodeficiency virus type 1 group M subtype B (isolate NY5)(HIV-1)) (P12504 whole entry): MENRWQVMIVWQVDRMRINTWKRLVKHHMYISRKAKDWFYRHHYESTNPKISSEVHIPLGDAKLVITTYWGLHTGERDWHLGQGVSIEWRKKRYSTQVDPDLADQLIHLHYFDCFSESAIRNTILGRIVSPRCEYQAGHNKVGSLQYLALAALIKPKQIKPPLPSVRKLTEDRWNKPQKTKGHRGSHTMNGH

| Structure (SMILES) | selectivity ratio [1] | EC50 [2] [µM] | CC50 (H9 [3]) [µM] | also measured |
| --- | --- | --- | --- | --- |
| COc1ccc(NC(=O)c2c(N)cccc2S(=O)(=O)c2ccc([N+](=O)[O-])cc2)cc1OC | > 6.45 | 15.5 | > 100 |  |
| COc1ccc(OCCO)cc1NC(=O)c1c(N)cccc1Sc1ccc([N+](=O)[O-])cc1 |  | > 100 |  |  |
| COc1ccc(NC(=O)c2c(N)cccc2S(=O)(=O)c2ccc([N+](=O)[O-])cc2)c(OC)c1 | > 27.9 | 3.58 | > 100 |  |
| COc1ccc(OC)c(NC(=O)c2c(N)cccc2Sc2ccc([N+](=O)[O-])cc2)c1 | > 49.4 | 4.05 | > 200 |  |
| Nc1ccn([C@@H]2CS[C@H](CO)O2)c(=O)n1 [LAMIVUDINE] | > 976 | 0.21 | > 200 |  |
| COc1ccc(OCCCO)cc1NC(=O)c1c(N)cccc1Sc1ccc([N+](=O)[O-])cc1 |  | > 100 |  |  |
| COc1ccccc1NC(=O)c1c(N)cccc1S(=O)(=O)c1ccc([N+](=O)[O-])cc1 | > 1380 | 0.34 | > 468 |  |
| Nc1cccc(S(=O)(=O)c2ccc([N+](=O)[O-])cc2)c1C(=O)Nc1cccc(O)c1 |  | > 100 |  |  |
| COc1ccc(O)cc1NC(=O)c1c(N)cccc1S(=O)(=O)c1ccc([N+](=O)[O-])cc1 | 3700 | 0.07 | 259 | EC50 [4]: 3.02 µM; Activity [5]: Dose-Dependent Effect; EC50 [6]: 4.39 µM; EC50 [7]: 46.4 µM; EC50 [8]: 8.4 µM; EC50 [9]: 3.74 µM; Activity (H9 [10]): Active |
| COc1cc(NC(=O)c2c(N)cccc2S(=O)(=O)c2ccc([N+](=O)[O-])cc2)cc(OC)c1 |  | > 100 |  |  |
| COc1ccc(OCCN2CCOCC2)cc1NC(=O)c1c(N)cccc1Sc1ccc([N+](=O)[O-])cc1 |  | > 100 |  |  |
| COc1ccc(Cl)cc1NC(=O)c1c(N)ncnc1Sc1ccc([N+](=O)[O-])cc1 | 0.11 | 20 | 2.22 |  |
| COc1ccccc1NC(=O)c1c(N)ncnc1Sc1ccc([N+](=O)[O-])cc1 | 3.38 | 9.73 | 32.9 |  |
| COc1ccc(NC(=O)c2c(N)cccc2S(=O)(=O)c2ccc([N+](=O)[O-])cc2)cc1O |  | > 100 |  |  |
| COc1ccc(C(=O)O)cc1NC(=O)c1c(N)cccc1S(=O)(=O)c1ccc([N+](=O)[O-])cc1 |  | > 100 |  |  |
| COc1cc(O)ccc1NC(=O)c1c(N)cccc1S(=O)(=O)c1ccc([N+](=O)[O-])cc1 | 9.48 | 5.77 | 54.7 |  |
| Cc1cc(C)cc(NC(=O)c2c(N)cccc2S(=O)(=O)c2ccc([N+](=O)[O-])cc2)c1 | > 3.79 | 26.4 | > 100 |  |
| COc1ccc(C(=O)O)cc1NC(=O)c1c(N)cccc1Sc1ccc([N+](=O)[O-])cc1 | > 238 | 0.42 | > 100 |  |
| COc1ccc(O)cc1NC(=O)c1c(N)ncnc1Sc1ccc([N+](=O)[O-])cc1 | 0.88 | 40.6 | 35.8 |  |
| COc1ccc(O)cc1NC(=O)c1c(N)cccc1Sc1ccc([N+](=O)[O-])cc1 | > 213 | 0.47 | > 100 |  |
| Cc1cc(Br)ccc1NC(=O)c1c(N)cccc1S(=O)(=O)c1ccc([N+](=O)[O-])cc1 |  | > 100 |  |  |
| COc1ccc(OC)c(NC(=O)c2c(N)cccc2S(=O)(=O)c2ccc([N+](=O)[O-])cc2)c1 | > 50.4 | 3.97 | > 200 |  |
| COc1ccc(F)cc1NC(=O)c1c(N)cccc1Sc1ccc([N+](=O)[O-])cc1 | > 47.2 | 2.12 | > 100 |  |
| COc1ccc(F)cc1NC(=O)c1c(N)cccc1S(=O)(=O)c1ccc([N+](=O)[O-])cc1 | 46.4 | 1.93 | 89.6 |  |
| COc1ccc(NC(=O)c2c(N)cccc2S(=O)(=O)c2ccc([N+](=O)[O-])cc2)cc1 |  | > 100 |  |  |
| Nc1cccc(S(=O)(=O)c2ccc([N+](=O)[O-])cc2)c1C(=O)Nc1ccc(O)cc1 |  | 4.59 | 32.5 |  |
| COc1cccc(NC(=O)c2c(N)cccc2S(=O)(=O)c2ccc([N+](=O)[O-])cc2)c1 |  | > 100 |  |  |
| Nc1cccc(S(=O)(=O)c2ccc([N+](=O)[O-])cc2)c1C(=O)Nc1ccc(Cl)cc1F | > 9.71 | 10.3 | > 100 |  |
| COc1ccc(F)cc1NC(=O)c1c(N)ncnc1Sc1ccc([N+](=O)[O-])cc1 | 0.65 | 41.1 | 26.6 |  |
